# Experimental data taken from ChEMBL document CHEMBL1151472, “In vitro interactions between tacrolimus and azoles against Candida albicans determined by different methods” (2008).
# What was measured:
# Type in all cases: functional
# [1] = system: Candida albicans; test: Antimicrobial activity against azole-resistant Candida albicans isolate CA10 assessed as growth at 2 ug/ml cotreated with 0.004 ug/ml calcineurin signaling inhibitor tacrolimus after 48 hrs by microdilution checkerboard technique relative to control; set-up: scale not given: the % may be the effect or the level left
# Outline: (§1)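 Checkerboard microdilution in MOPS-buffered RPMI 1640 (pH 7.0, 2% dextrose). Final ranges: azole 0.125–128 μg/ml (FLC) or 0.008–8 μg/ml (ITR, VRC), tacrolimus 0.002–0.125 μg/ml; solvent 1% in single-drug wells. Inoculum 2.5 × 10^3 CFU/ml, 35°C, 48 h. Growth % = background-subtracted OD492 of each well / drug-free well. Triplicate on different days.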
# [2] = system: Candida albicans; test: Antimicrobial activity against azole-resistant Candida albicans isolate CA10 assessed as growth at 0.5 ug/ml co-treated with 0.031 ug/ml calcineurin signaling inhibitor tacrolimus after 48 hrs by microdilution checkboard technique relative to control; set-up: scale not given: the % may be the effect or the level left
# Outline: (§2)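 Checkerboard microdilution in RPMI 1640 (pH 7.0, 2% dextrose, 0.165 M MOPS). Azole dilutions run along columns and FK506 along rows, at 4× final concentration. Final inoculum 2.5 × 10^3 CFU/ml from Sabouraud-subcultured cells. Incubated 35°C for 48 h; OD read at 492 nm. Background from microorganism-free plates subtracted. Growth % = well OD / drug-free well OD. Triplicate on different days, values averaged.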
# [3] = system: Candida albicans; test: Antimicrobial activity against azole-resistant Candida albicans isolate CA15 cotreated with calcineurin signaling inhibitor Tacrolimus after 48 hrs by microdilution checkerboard technique; settings: isolate CA15, 48 h
# Outline: (§3)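 Checkerboard microdilution in MOPS-buffered RPMI 1640 (pH 7.0, 2% dextrose) with 2.5 × 10^3 CFU/ml for 48 h at 35°C. Final FK506 was 0.002–0.125 μg/ml. Azole finals were FLC 0.125–128 μg/ml, and ITR and VRC 0.008–8 μg/ml. MIC80 is an 80% OD492 decrease vs drug-free control. Interaction was scored by FICI (synergy ≤0.5, antagonism >4) and by ΔE from triplicates.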
# [4] = system: Candida albicans; test: Antimicrobial activity against azole-resistant Candida albicans isolate CA10 assessed as growth at 128 ug/ml cotreated with 0.004 ug/ml calcineurin signaling inhibitor Tacrolimus after 48 hrs by microdilution checkboard technique relative to control; set-up: scale not given: the % may be the effect or the level left; outline: as §1
# [5] = system: Candida albicans; test: Antimicrobial activity against azole-resistant Candida albicans isolate CA10 assessed as growth at 0.125 ug/ml co-treated with 0.031 ug/ml calcineurin signaling inhibitor tacrolimus after 48 hrs by microdilution checkboard technique relative to control; set-up: scale not given: the % may be the effect or the level left; outline: as §2
# [6] = system: Candida albicans; test: Antimicrobial activity against azole-resistant Candida albicans isolate CA10 assessed as growth at 0.5 ug/ml cotreated with 0.004 ug/ml calcineurin signaling inhibitor tacrolimus after 48 hrs by microdilution checkerboard technique relative to control; set-up: scale not given: the % may be the effect or the level left; outline: as §1
# [7] = system: Candida albicans; test: Antimicrobial activity against azole-resistant Candida albicans isolate CA10 assessed as growth at 8 ug/ml cotreated with 0.031 ug/ml calcineurin signaling inhibitor tacrolimus after 48 hrs by microdilution checkerboard technique relative to control; set-up: scale not given: the % may be the effect or the level left; outline: as §2
# [8] = system: Candida albicans; test: Antimicrobial activity against azole-resistant Candida albicans isolate CA10 assessed as growth at 2 ug/ml cotreated with 0.002 ug/ml calcineurin signaling inhibitor tacrolimus after 48 hrs by microdilution checkerboard technique relative to control; set-up: scale not given: the % may be the effect or the level left; outline: as §1
# [9] = system: Candida albicans; test: Antimicrobial activity against azole-susceptible Candida albicans isolate CA129 after 48 hrs by broth microdilution method; settings: isolate CA129, 48 h
# Outline: (§4)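 CLSI M27-A2 broth microdilution was run in RPMI 1640 (pH 7.0, 2% dextrose, 0.165 M MOPS). Inoculum was 2.5 × 10^3 CFU/ml, incubated 35°C for 48 h without shaking. Plates were read visually (0–5 scale) and at OD 492 nm. MIC80 = lowest concentration giving an 80% absorbance decrease vs drug-free control. Triplicate.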
# [10] = system: Candida albicans; test: Antimicrobial activity against azole-susceptible Candida albicans isolate CA8 co-treated with calcineurin signaling inhibitor tacrolimus after 48 hrs by microdilution checkerboard technique; settings: isolate CA8, 48 h; outline: as §3
# [11] = system: Candida albicans; test: Antimicrobial activity against azole-resistant Candida albicans isolate CA10 assessed as growth at 32 ug/ml co-treated with 0.008 ug/ml calcineurin signaling inhibitor tacrolimus after 48 hrs by microdilution checkboard technique relative to control; set-up: scale not given: the % may be the effect or the level left
# Outline: (§5)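 CA10 in RPMI 1640 with 2% dextrose and 0.165 M MOPS, pH 7.0. Checkerboard used twofold dilutions, with azole alone in row H and the drug-free growth control in well H1. Final inoculum was 2.5 × 10^3 CFU/ml, incubated 35°C for 48 h, with OD read at 492 nm. Growth % = background-subtracted well OD / drug-free well OD. Run in triplicate on different days.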
# [12] = system: Candida albicans; test: Antimicrobial activity against azole-susceptible Candida albicans isolate CA8 after 48 hrs by broth microdilution method; settings: isolate CA8, 48 h; outline: as §4
# [13] = system: Candida albicans; test: Antimicrobial activity against azole-resistant Candida albicans isolate CA10 assessed as growth at 0.063 ug/ml after 48 hrs by microdilution checkerboard technique relative to control; outline: as §1
# [14] = system: Candida albicans; test: Antimicrobial activity against azole-resistant Candida albicans isolate CA10 assessed as growth at 16 ug/ml cotreated with 0.063 ug/ml calcineurin signaling inhibitor tacrolimus after 48 hrs by microdilution checkerboard technique relative to control; set-up: scale not given: the % may be the effect or the level left; outline: as §1
# [15] = system: Candida albicans; test: Antimicrobial activity against azole-resistant Candida albicans isolate CA10 assessed as growth at 32 ug/ml cotreated with 0.063 ug/ml calcineurin signaling inhibitor Tacrolimus after 48 hrs by microdilution checkboard technique relative to control; set-up: scale not given: the % may be the effect or the level left; outline: as §5
# [16] = system: Candida albicans; test: Antimicrobial activity against azole-resistant Candida albicans isolate CA10 assessed as growth at 4 ug/ml after 48 hrs by microdilution checkerboard technique relative to control; outline: as §5
# [17] = system: Candida albicans; test: Antimicrobial activity against azole-resistant Candida albicans isolate CA10 assessed as growth at 0.008 ug/ml after 48 hrs by microdilution checkerboard technique relative to control; outline: as §1
# [18] = system: Candida albicans; test: Antimicrobial activity against azole-resistant Candida albicans isolate CA10 assessed as growth at 0.125 ug/ml cotreated with 0.002 ug/ml calcineurin signaling inhibitor Tacrolimus after 48 hrs by microdilution checkboard technique relative to control; set-up: scale not given: the % may be the effect or the level left; outline: as §1
# [19] = system: Candida albicans; test: Antimicrobial activity against azole-resistant Candida albicans isolate CA10 assessed as growth at 2 ug/ml co-treated with 0.031 ug/ml calcineurin signaling inhibitor tacrolimus after 48 hrs by microdilution checkboard technique relative to control; set-up: scale not given: the % may be the effect or the level left; outline: as §2
# [20] = system: Candida albicans; test: Antimicrobial activity against azole-resistant Candida albicans isolate CA10 assessed as growth at 8 ug/ml after 48 hrs by microdilution checkerboard technique relative to control; outline: as §5
# [21] = system: Candida albicans; test: Antimicrobial activity against azole-resistant Candida albicans isolate CA10 assessed as growth at 8 ug/ml cotreated with 0.016 ug/ml calcineurin signaling inhibitor Tacrolimus after 48 hrs by microdilution checkboard technique relative to control; set-up: scale not given: the % may be the effect or the level left; outline: as §5
# [22] = system: Candida albicans; test: Antimicrobial activity against azole-resistant Candida albicans isolate CA10 assessed as growth at 0.5 ug/ml co-treated with 0.125 ug/ml calcineurin signaling inhibitor tacrolimus after 48 hrs by microdilution checkboard technique relative to control; set-up: scale not given: the % may be the effect or the level left; outline: as §1
# [23] = system: Candida albicans; test: Antimicrobial activity against azole-resistant Candida albicans isolate CA10 assessed as growth at 8 ug/ml cotreated with 0.125 ug/ml calcineurin signaling inhibitor Tacrolimus after 48 hrs by microdilution checkboard technique relative to control; set-up: scale not given: the % may be the effect or the level left; outline: as §5
structure (smiles),measurement,setting,value
OC(Cn1cncn1)(Cn1cncn1)c1ccc(F)cc1F [FLUCONAZOLE],Activity,[1],32%
same,Activity,[2],19%
same,MIC,[3],0.5 µg/mL
same,Activity,[4],45%
same,Activity,[5],36%
same,Activity,[6],38%
same,Activity,[7],18%
same,Activity,[8],48%
same,MIC,[9],0.5 µg/mL
same,MIC,[10],66 µg/mL
same,Activity,[11],25%
same,MIC,[12],0.25 µg/mL
same,Activity,[13],93%
same,Activity,[14],7%
same,Activity,[15],1%
same,Activity,[16],53%
same,Activity,[17],96%
same,Activity,[18],76%
same,Activity,[19],12%
same,Activity,[20],55%
same,Activity,[21],19%
same,Activity,[22],6%
same,Activity,[23],2%
